Values after ≈ are worked out from the molar mass of the structure shown.
Experiments:
Format in all cases: functional
Aspergillus niger = assay: Antifungal activity against Aspergillus niger ATCC 16404 after 24 to 72 hrs by microdilution method
Summary of the method: (§1)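 Broth microdilution MIC in U-bottom 96-well plates. Compound stock made in Sabouraud dextrose broth/DMSO (9:1) and serially diluted with SDB. Fungal suspension (1 × 10^3 CFU/mL) added to give a final inoculum of 0.5 × 10^3 CFU/mL. Plates incubated at 35 °C and read at 24, 48 and 72 h. MIC is the lowest concentration with no visible growth compared with a drug-free control well.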

Saccharomyces cerevisiae [1] = assay: Antifungal activity against Saccharomyces cerevisiae ATCC 9763 after 24 to 72 hrs by microdilution method; summary of the method: as §1
Saccharomyces cerevisiae [2] = assay: Antifungal activity against Saccharomyces cerevisiae NCYC 694 after 24 to 72 hrs by microdilution method; summary of the method: as §1
Nakaseomyces glabratus = assay: Antifungal activity against Candida glabrata ATCC 90030 after 24 to 72 hrs by microdilution method; summary of the method: as §1
Candida albicans [3] = assay: Antifungal activity against Candida albicans ATCC 10231 after 24 to 72 hrs by microdilution method; summary of the method: as §1
Candida albicans [4] = assay: Ratio of fluconazole MIC to compound MIC for Candida albicans ATCC 10231
Saccharomyces cerevisiae [5] = assay: Ratio of fluconazole MIC to compound MIC for Saccharomyces cerevisiae NCYC 694

SMILES	MIC (Aspergillus niger) [µg/mL]	MIC (Saccharomyces cerevisiae [1]) [µg/mL]	MIC (Saccharomyces cerevisiae [2]) [µg/mL]	MIC (Nakaseomyces glabratus) [µg/mL]	MIC (Candida albicans [3]) [µg/mL]	Ratio (Candida albicans [4])	Ratio (Saccharomyces cerevisiae [5])
O/N=C1\c2ccccc2O[C@@H](c2ccc(Cl)cc2Cl)[C@@H]1n1cncn1 (relative stereo)	> 62.5	62.5 (≈ 167 µM)	> 125	> 62.5	> 125		
O=C1c2ccccc2O[C@@H](c2ccc(F)cc2)[C@@H]1n1cncn1 (relative stereo)	> 62.5	3.9 (≈ 12.6 µM)	0.98 (≈ 3.17 µM)	31.3 (≈ 101 µM)	3.9 (≈ 12.6 µM)	8	16
O=C1c2ccccc2O[C@@H](c2ccc(Cl)cc2)[C@@H]1n1cncn1 (relative stereo)	> 62.5	3.9 (≈ 12 µM)	> 125	> 62.5	3.9 (≈ 12 µM)		
COc1ccc([C@@H]2Oc3ccccc3C(=O)[C@H]2n2cncn2)cc1 (relative stereo)	> 62.5	125 (≈ 389 µM)	> 125	> 62.5	> 125		
OC(Cn1cncn1)(Cn1cncn1)c1ccc(F)cc1F [FLUCONAZOLE]	> 125	15.6 (≈ 50.9 µM)	15.6 (≈ 50.9 µM)	31.3 (≈ 102 µM)	31.3 (≈ 102 µM)		
O=C1c2ccccc2O[C@@H](c2ccccc2Cl)[C@@H]1n1cncn1.O=[N+]([O-])O (relative stereo)	> 62.5	125	> 125	> 62.5	> 125		
CC(=O)N1CCN(c2ccc(OCC3COC(Cn4ccnc4)(c4ccc(Cl)cc4Cl)O3)cc2)CC1 (stereo unspecified) [KETOCONAZOLE]	15.6 (≈ 29.4 µM)						
O=C1c2ccccc2O[C@@H](c2cccc(Cl)c2)[C@@H]1n1cncn1 (relative stereo)	> 62.5	> 125	1.95 (≈ 5.99 µM)	62.5 (≈ 192 µM)	3.9 (≈ 12 µM)	8	8
O=C1c2ccccc2O[C@@H](c2ccc(Cl)cc2Cl)[C@@H]1n1cncn1 (relative stereo)	> 62.5	31.3 (≈ 86.9 µM)	31.3 (≈ 86.9 µM)	> 62.5	125 (≈ 347 µM)		
O=C1c2ccccc2O[C@@H](c2cccc(F)c2)[C@@H]1n1cncn1 (relative stereo)	> 62.5	15.6 (≈ 50.4 µM)	> 125	> 62.5	15.6 (≈ 50.4 µM)	2	
Cc1ccc([C@@H]2Oc3ccccc3C(=O)[C@H]2n2cncn2)cc1 (relative stereo)	> 62.5	> 125	> 125	> 62.5	> 125		
O=C1c2ccccc2O[C@@H](c2ccccc2)[C@@H]1n1cncn1 (relative stereo)	> 62.5	125 (≈ 429 µM)	> 125	> 62.5	31.3 (≈ 107 µM)		
COc1ccccc1[C@@H]1Oc2ccccc2C(=O)[C@H]1n1cncn1.O=[N+]([O-])O (relative stereo)	> 62.5	> 125	> 125	> 62.5	> 125		
O/N=C1\c2ccccc2O[C@@H](c2ccccc2)[C@@H]1n1cncn1 (relative stereo)	> 62.5	125 (≈ 408 µM)	> 125	> 62.5	> 125		
COc1cccc([C@@H]2Oc3ccccc3C(=O)[C@H]2n2cncn2)c1 (relative stereo)	> 62.5	> 125	> 125	> 62.5	> 125		
